Test results: ChEMBL document CHEMBL2321699, “Discovery of O-Alkylamino Tethered Niclosamide Derivatives as Potent and Orally Bioavailable Anticancer Agents” (ACS Med Chem Lett, 2013)
≈ marks a conversion by molar mass, not a printed value. Calls of active or inactive are those of the source. The rule behind the calls is not given here.

How the values were obtained:
[1] = test system: MCF7; assay: Cytotoxicity against human ER positive MCF7 cells after 72 hrs by MTS assay; assay type: functional, cell-based; conditions: MCF7, 72 h
Outline: (§1)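 Cell proliferation of MCF-7, MDA-MB-231, AsPC1 and Panc-1 measured by MTS assay; IC50 in μM.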

[2] = test system: MDA-MB-231; assay: Cytotoxicity against human ER negative MDA-MB-231 cells after 72 hrs by MTS assay; assay type: functional, cell-based; conditions: MDA-MB-231, 72 h; outline: as §1
[3] = test system: PANC-1; assay: Cytotoxicity against human PANC1 cells after 72 hrs by MTS assay; assay type: functional, cell-based; conditions: PANC-1, 72 h; outline: as §1
[4] = test system: ASPC1; assay: Cytotoxicity against human AsPC1 cells after 72 hrs by MTS assay; assay type: functional, cell-based; conditions: ASPC1, 72 h; outline: as §1
[5] = test system: MDA-MB-231; assay: Induction of apoptosis in human ER negative MDA-MB-231 cells assessed as cleavage of caspase-3 after 48 hrs; assay type: functional, cell-based
[6] = test system: MDA-MB-231; assay: Induction of apoptosis in human ER negative MDA-MB-231 cells assessed as down regulation of cycline D1 at 1 to 10 uM after 48 hrs; assay type: functional, cell-based
[7] = target: Signal transducer and activator of transcription 3 (Homo sapiens) (UniProt P40763); assay: Inhibition of STAT3 promoter activity in human ER negative MDA-MB-231 cells after 24 hrs by dual luciferase reporter assay; assay type: cell-based
Outline: (§2)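 MDA-MB-231 cells pretreated 24 h at various concentrations, then transiently transfected with pSTAT3-Luc vector; STAT3 promoter activity by dual luciferase reporter assay, expressed relative to control.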

[8] = test system: MDA-MB-231; assay: Induction of apoptosis in human ER negative MDA-MB-231 cells using annexin-V staining at 1 to 10 uM after 48 hrs by flow cytometry; assay type: functional, cell-based
Outline: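 Apoptosis in MDA-MB-231 cells measured by annexin V staining with flow cytometry across a dose range.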

[9] = test system: MDA-MB-231; assay: Antitumor activity against human ER negative MDA-MB-231 cells xenografted in nude mouse assessed as inhibition of tumor growth at 7.5 mg/kg, ip qd for 5 days; assay type: functional, organism-based; set-up: dose 7.5 mg/kg
Outline: (§3)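 MDA-MB-231 xenografts in mice; tumor growth followed after intraperitoneal or oral dosing, doses as listed per line.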

[10] = test system: MDA-MB-231; assay: Induction of apoptosis in human ER negative MDA-MB-231 cells at 1 to 10 uM after 48 hrs by light microscopic analysis; assay type: functional, cell-based
Outline: (§4)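 MDA-MB-231 cells treated 48 h at 1, 5 and 10 μM; cell morphology, growth and apoptotic features examined under light microscopy.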

[11] = test system: MDA-MB-231; assay: Induction of apoptosis in human ER negative MDA-MB-231 cells assessed as cleavage of caspase-3 at 1 to 10 uM after 48 hrs; assay type: functional, cell-based
[12] = target: Signal transducer and activator of transcription 3 (Homo sapiens) (UniProt P40763); assay: Inhibition of STAT3 promoter activity in human ER negative MDA-MB-231 cells at 10 uM after 24 hrs by dual luciferase reporter assay; assay type: cell-based; outline: as §2
[13] = target: Signal transducer and activator of transcription 3 (Homo sapiens) (UniProt P40763); assay: Inhibition of STAT3 in human ER negative MDA-MB-231 cells assessed as reduction of phosphorylated STAT3 at Tyr-705 level at 1 to 10 uM after 24 hrs by Western blot analysis; assay type: cell-based
Outline: (§5)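 MDA-MB-231 cells treated with a series of doses for 24 h; total STAT3 and Tyr-705-phosphorylated STAT3 detected by Western blot.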

[14] = test system: MDA-MB-231; assay: Induction of morphological changes in human ER negative MDA-MB-231 cells at 1 to 10 uM after 48 hrs by light microscopic analysis; assay type: functional, cell-based; outline: as §4
[15] = test system: MDA-MB-231; assay: Antiproliferative activity against human ER negative MDA-MB-231 cells at 1 to 10 uM after 48 hrs by light microscopic analysis; assay type: functional, cell-based; outline: as §4
[16] = test system: MDA-MB-231; assay: Antitumor activity against human ER negative MDA-MB-231 cells xenografted in nude mouse assessed as inhibition of tumor growth at 25 mg/kg, po qd for 5 days; assay type: functional, organism-based; set-up: dose 25 mg/kg; outline: as §3
[17] = target: Signal transducer and activator of transcription 3 (Homo sapiens) (UniProt P40763); assay: Inhibition of STAT3 promoter activity in human ER negative MDA-MB-231 cells at 20 uM after 24 hrs by dual luciferase reporter assay; assay type: cell-based; outline: as §2
[18] = test system: MDA-MB-231; assay: Antiproliferative activity against human ER negative MDA-MB-231 cells at 10 to 20 uM after 24 hrs by MTT assay; assay type: functional, cell-based
Outline: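 MDA-MB-231 cells exposed 24 h; proliferation read by MTT assay.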

[19] = target: Signal transducer and activator of transcription 3 (Homo sapiens) (UniProt P40763); assay: Inhibition of STAT3 in human ER negative MDA-MB-231 cells assessed as reduction of total STAT3 level at 1 to 10 uM after 24 hrs by Western blot analysis; assay type: cell-based; outline: as §5
[20] = Solubility of the compound in water; assay type: physicochemical
[21] = test system: MDA-MB-231; assay: Antitumor activity against human ER negative MDA-MB-231 cells xenografted in nude mouse assessed as inhibition of tumor growth at 75 mg/kg, po qd for 5 days; assay type: functional, organism-based; set-up: dose 75 mg/kg; outline: as §3
[22] = test system: MDA-MB-231; assay: Antitumor activity against human ER negative MDA-MB-231 cells xenografted in nude mouse assessed as inhibition of tumor growth at 12.5 mg/kg, ip qd for 5 days; assay type: functional, organism-based; set-up: dose 12.5 mg/kg; outline: as §3

Chain of Signal transducer and activator of transcription 3 (Homo sapiens) (P40763 whole entry): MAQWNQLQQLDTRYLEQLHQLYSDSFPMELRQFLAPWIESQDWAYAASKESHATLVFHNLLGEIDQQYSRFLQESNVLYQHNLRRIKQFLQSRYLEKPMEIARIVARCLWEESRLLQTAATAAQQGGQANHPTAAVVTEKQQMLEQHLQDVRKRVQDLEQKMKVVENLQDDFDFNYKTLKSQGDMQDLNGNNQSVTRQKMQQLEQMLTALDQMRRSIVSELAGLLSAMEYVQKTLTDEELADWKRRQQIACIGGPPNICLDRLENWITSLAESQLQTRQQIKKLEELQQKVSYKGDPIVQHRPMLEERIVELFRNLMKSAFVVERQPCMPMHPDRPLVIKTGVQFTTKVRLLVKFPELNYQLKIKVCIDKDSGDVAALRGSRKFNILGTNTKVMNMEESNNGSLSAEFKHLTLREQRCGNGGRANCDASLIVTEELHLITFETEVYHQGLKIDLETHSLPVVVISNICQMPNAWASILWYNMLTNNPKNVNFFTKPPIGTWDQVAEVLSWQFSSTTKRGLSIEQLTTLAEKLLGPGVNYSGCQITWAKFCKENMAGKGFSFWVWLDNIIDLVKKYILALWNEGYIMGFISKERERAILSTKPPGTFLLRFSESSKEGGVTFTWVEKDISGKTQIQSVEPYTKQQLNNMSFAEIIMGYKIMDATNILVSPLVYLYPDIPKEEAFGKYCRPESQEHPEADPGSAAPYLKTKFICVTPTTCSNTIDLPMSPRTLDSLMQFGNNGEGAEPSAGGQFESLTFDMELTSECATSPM

| SMILES | IC50 [1] [µM] | IC50 [2] [µM] | IC50 [3] [µM] | IC50 [4] [µM] | also measured |
| --- | --- | --- | --- | --- | --- |
| CN(C)CCOc1ccc(Cl)cc1C(=O)Nc1ccc([N+](=O)[O-])cc1Cl | > 10 | > 10 | – | – | – |
| CN1CCN(CCOc2ccc(Cl)cc2C(=O)Nc2ccc([N+](=O)[O-])cc2Cl)CC1 | > 10 | > 10 | – | – | – |
| O=C(Nc1ccc([N+](=O)[O-])cc1Cl)c1cc(Cl)ccc1OCCF | > 10 | > 10 | – | – | – |
| O=C(Nc1ccc([N+](=O)[O-])cc1Cl)c1cc(Cl)ccc1OC1CCNCC1 [listing 1 of 2 here] | 0.25 | 0.29 | 0.54 | 2.76 | – |
| NCCCCCOc1ccc(Cl)cc1C(=O)Nc1ccc([N+](=O)[O-])cc1Cl | 3.49 | 3.1 | 4.67 | 2.08 | – |
| O=C(Nc1ccc([N+](=O)[O-])cc1Cl)c1cc(Cl)ccc1OCCN1CCOCC1 | 9.87 | 18 | > 10 | 72.2 | – |
| CN1CCC(Oc2ccc(Cl)cc2C(=O)Nc2ccc([N+](=O)[O-])cc2Cl)CC1 | 4.11 | 2.69 | > 10 | 3.51 | – |
| O=C(Nc1ccc([N+](=O)[O-])cc1Cl)c1cc(Cl)ccc1OCCN1CCNCC1 | 12.4 | 8.7 | – | – | – |
| NCCCCOc1ccc(Cl)cc1C(=O)Nc1ccc([N+](=O)[O-])cc1Cl | 3.7 | 2.37 | > 10 | 7.4 | – |
| NCCOc1ccc(Cl)cc1C(=O)Nc1ccc([N+](=O)[O-])cc1Cl | 0.91 | 1.64 | 1.08 | 1.9 | Activity [5]: Dose-dependent effect; Activity [6]: Active; Activity [7]: Active; inhibition [7]: Dose-dependent effect; Activity [8]: Active; TGI [9]: Active; Activity [10]: Active; Activity [11]: Active; inhibition [12]: 32%; inhibition [13]: Active; Activity [14]: Active; Activity [15]: Active; TGI [16]: Active; inhibition [17]: 62%; Activity [18]: Active; inhibition [19]: Active |
| NCCOCCOc1ccc(Cl)cc1C(=O)Nc1ccc([N+](=O)[O-])cc1Cl | 9.37 | 5.3 | > 10 | > 10 | – |
| O=C(Nc1ccc([N+](=O)[O-])cc1Cl)c1cc(Cl)ccc1OCCN1CCCCC1 | > 10 | > 10 | – | – | – |
| Cl.O=C(Nc1ccc([N+](=O)[O-])cc1Cl)c1cc(Cl)ccc1OC1CCNCC1 | – | – | – | – | solubility ([20]; buffer): 248 µg/mL |
| O=C(Nc1ccc([N+](=O)[O-])cc1Cl)c1cc(Cl)ccc1OC1CCNCC1 [listing 2 of 2 here] | – | – | – | – | Activity [10]: Active; Activity [14]: Active; Activity [15]: Active |
| O=C(Nc1ccc([N+](=O)[O-])cc1Cl)c1cc(Cl)ccc1O [NICLOSAMIDE] | 1.06 | 0.79 | 1.73 | 1.47 | Activity [5]: Dose-dependent effect; Activity [7]: Active; Activity [10]: Active; solubility ([20]; water, read-out: solubility): 0.23 µg/mL (≈ 0.703 µM); inhibition [12]: Active; inhibition [13]: Active; TGI [21]: Active; Activity [14]: Active; Activity [15]: Active; inhibition [17]: Active; Activity [18]: Active; inhibition [19]: Active; TGI [22]: Active |
| CC(=O)Nc1ccc(NC(=O)c2cc(Cl)ccc2OC2CCNCC2)c(Cl)c1 | > 10 | 5.87 | – | – | – |
| NCCCOc1ccc(Cl)cc1C(=O)Nc1ccc([N+](=O)[O-])cc1Cl | 3.11 | 2.61 | 3.11 | 4.2 | – |
| CS(=O)(=O)Nc1ccc(NC(=O)c2cc(Cl)ccc2OC2CCNCC2)c(Cl)c1 | > 10 | > 10 | – | – | – |
